Laboratory results as given in ChEMBL document CHEMBL1909630, “Azaxanthene based selective glucocorticoid receptor modulators: design, synthesis, and pharmacological evaluation of (S)-4-(5-(1-((1,3,4-thiadiazol-2-yl)amino)-2-methyl-1-oxopropan-2-yl)-5H-chromeno[2,3-b]pyridin-2-yl)-2-fluoro-N,N-dimethylbenzamide (BMS-776532) and its methylene homologue …” (J Med Chem, 2011).
Calls of active or inactive are those of the source. The calls are words filed in the database; no cut-off is given here.

Legend:
Rattus norvegicus [1] = assay: Antiinflammatory activity in Sprague-Dawley rat assessed as carrageenan-induced paw edema at 30 mg/kg, po administered as a single dose 2 hrs before carrageenan challenge measured 4 hrs post carrageenan challenge by plethysmometry relative to control
Blood [2] = assay: Antiinflammatory activity in human whole blood assessed as inhibition of IL-1beta-induced IL-8 production after overnight incubation by ELISA relative to Dexamethasone; format: functional
Method in brief: (§1)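 Whole blood from two donors per experiment was collected into ACD-A. Compounds were added and the blood was incubated about 20 h at 37 °C under 5% CO2. Blood was then stimulated for 5 h with LPS (final 100 ng/mL, for TNFα) or IL-1β (final 10 ng/mL, for IL-8). Plasma TNFα or IL-8 was measured by ELISA. Efficacy was expressed as % of dexamethasone, and values are means of at least two experiments.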

SAOS-2 = assay: Induction of alkaline phosphatase expression in human Saos2 cells after 3 days by spectrophotometry; format: cell-based; conditions: SAOS-2, 72 h
[3] = target: T1, Mineralocorticoid receptor (Homo sapiens, UniProt P08235); assay: Agonist activity at human mineralocorticoid receptor expressed in human A549 cells by fluorescence polarization assay; format: functional, cell-based
T1 sequence (P08235 whole entry): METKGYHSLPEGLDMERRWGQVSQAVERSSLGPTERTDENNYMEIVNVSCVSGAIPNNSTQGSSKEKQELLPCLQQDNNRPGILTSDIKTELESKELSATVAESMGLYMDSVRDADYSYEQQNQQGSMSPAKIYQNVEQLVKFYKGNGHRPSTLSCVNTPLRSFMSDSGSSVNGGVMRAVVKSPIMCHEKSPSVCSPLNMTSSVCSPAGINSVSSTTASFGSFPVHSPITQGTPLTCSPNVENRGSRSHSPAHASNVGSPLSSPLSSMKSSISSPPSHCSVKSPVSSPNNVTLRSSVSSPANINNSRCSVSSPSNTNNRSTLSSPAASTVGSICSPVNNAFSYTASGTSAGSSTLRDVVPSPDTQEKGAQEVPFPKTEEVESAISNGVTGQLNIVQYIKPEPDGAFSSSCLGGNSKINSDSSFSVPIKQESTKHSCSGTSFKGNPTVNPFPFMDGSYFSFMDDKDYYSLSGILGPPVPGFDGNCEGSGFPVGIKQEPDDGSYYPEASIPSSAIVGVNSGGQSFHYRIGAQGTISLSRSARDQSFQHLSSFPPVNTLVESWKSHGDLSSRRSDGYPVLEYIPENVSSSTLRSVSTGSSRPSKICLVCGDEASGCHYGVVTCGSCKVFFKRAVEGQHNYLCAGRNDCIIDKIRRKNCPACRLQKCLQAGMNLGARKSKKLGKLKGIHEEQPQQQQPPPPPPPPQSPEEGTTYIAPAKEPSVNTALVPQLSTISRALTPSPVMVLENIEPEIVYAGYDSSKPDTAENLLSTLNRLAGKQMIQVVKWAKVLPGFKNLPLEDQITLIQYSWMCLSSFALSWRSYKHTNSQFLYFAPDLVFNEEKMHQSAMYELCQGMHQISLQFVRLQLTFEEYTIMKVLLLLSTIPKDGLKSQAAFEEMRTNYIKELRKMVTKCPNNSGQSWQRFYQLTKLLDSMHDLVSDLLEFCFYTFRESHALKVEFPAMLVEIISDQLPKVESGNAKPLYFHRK

Blood [4] = assay: Antiinflammatory activity in human whole blood assessed as inhibition of TNF-alpha-induced IL-8 production after overnight incubation by ELISA; format: functional, tissue-based
Blood [5] = assay: Antiinflammatory activity in human whole blood assessed as inhibition of LPS-induced TNFalpha production after overnight incubation by ELISA relative to Dexamethasone; format: functional
Method in brief: as §1

Rattus norvegicus [6] = assay: Antiinflammatory activity in Freund's complete adjuvant-induced Lewis rat arthritis model assessed as reduction in paw swelling at 5 mg/kg/day, po qd for 21 days; format: functional, organism-based
Method in brief: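 Male Lewis rats were inoculated with Mycobacterium butyricum in incomplete Freund's adjuvant. Oral dosing was daily and preventative, running from day 0 to day 21. Onset and progression of arthritis were followed, and ED50 was estimated from the dose response.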

MG-63 [7] = assay: Induction of glutamine synthase expression in human MG63 cells after overnight incubation by spectrophotometry; format: cell-based
Blood [8] = assay: Antiinflammatory activity in human whole blood assessed as inhibition of TNF-alpha-induced IL-8 production after overnight incubation by ELISA relative to dexamethasone; format: functional
Blood [9] = assay: Antiinflammatory activity in human whole blood assessed as inhibition of LPS-induced TNFalpha production after overnight incubation by ELISA; format: functional, tissue-based
Method in brief: as §1

Blood [10] = assay: Antiinflammatory activity in human whole blood assessed as inhibition of IL-1beta-induced IL-8 production after overnight incubation by ELISA; format: functional, tissue-based
Method in brief: as §1

MG-63 [11] = assay: Induction of glutamine synthase expression in human MG63 cells after overnight incubation by spectrophotometry relative to prednisolone; format: cell-based

EC50 [3]: 2 nM
EC50 (Blood [4]): 124 nM
EC50 (MG-63 [7]): 19 nM
EC50 (Blood [9]): 89 nM
EC50 (Blood [10]): 104 nM
Compound: C[C@]12C=CC(=O)C=C1CC[C@@H]1[C@@H]2[C@@H](O)C[C@@]2(C)[C@H]1CC[C@]2(O)C(=O)CO [PREDNISOLONE]
level, % of control at 30 mg/kg (Rattus norvegicus [1]): 49%
Imax (Blood [2]): 94%
Emax (SAOS-2): 68%
Imax (Blood [5]): 94%
Activity (Rattus norvegicus [6]): Active
Imax (Blood [8]): 94%
Emax (MG-63 [11]): 100%
